In publication PMC9426400 (Hepatology Communications, 2022):
Where two headings read alike, the source gives them in different places.

What was measured:
subjects with NASH = conditions: cited from earlier work
Huh7 cells = assay: FAO assay in Huh7 cells; type: cell-based, human; conditions: for EC50: Homo sapiens; for FAO induction (times): 14C-OA, monotherapy; for Stimulation of FAO: at the concentrations tested
[1] = system: FFD-fed dyslipidemic Sprague Dawley rats; assay: Dyslipidemic rat model; type: in vivo; conditions: for Dose in ACCi combination with significantly reduced hepatic Apoc3 expression: relative to both vehicle and ACCi alone; for Dose inducing PPAR target genes in eWAT: epidydimal white adipose tissue
Method in brief: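 Sprague Dawley rats fed FFD plus 4.03% sugar water (2.3% fructose, 1.7% glucose) for 28 days, across three studies. PPAR or THRβ agonists started Day 7 and ACCi Day 14. Circulating TG on Day 22 (serum Study 2, plasma Studies 3–4; n = 5–10/group). Terminal liver TG was taken fed, 8 h post-dose. Liver and eWAT gene expression measured. Nonparametric statistics, p ≤ 0.05.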

FFD-fed C57BL/6 mice = assay: FFD mouse model of early NASH; type: in vivo
rat PPARδ = target: T1, rat PPARδ (Rattus norvegicus, UniProt Q62879); assay: PPAR luciferase reporter assay, rat PPARδ; type: cell-based
T1 sequence (Q62879 1-440): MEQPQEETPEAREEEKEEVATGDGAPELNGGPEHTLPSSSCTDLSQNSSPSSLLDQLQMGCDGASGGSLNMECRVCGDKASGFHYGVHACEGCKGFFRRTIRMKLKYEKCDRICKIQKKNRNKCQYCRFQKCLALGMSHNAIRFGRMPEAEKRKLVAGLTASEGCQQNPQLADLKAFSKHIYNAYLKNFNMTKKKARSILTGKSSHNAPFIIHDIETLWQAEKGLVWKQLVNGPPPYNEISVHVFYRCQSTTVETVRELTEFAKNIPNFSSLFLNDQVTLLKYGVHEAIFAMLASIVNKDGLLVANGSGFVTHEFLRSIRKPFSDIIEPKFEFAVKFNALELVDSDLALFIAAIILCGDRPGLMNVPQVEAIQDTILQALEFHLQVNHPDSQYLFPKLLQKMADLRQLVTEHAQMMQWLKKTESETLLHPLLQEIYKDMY

FAO = FAO assay validation with CPT1 inhibitor etomoxir; type: cell-based; conditions: read-out: EC50, block of FAO
[2] = system: LX2 human hepatic stellate cell line; assay: LX2 collagen assay; type: cell-based; conditions: LX-2, read-out: EC50, inhibition of collagen production
[3] = Huh-7, read-out: FAO EC50, Huh7 cells, 14C-OA, monotherapy
[4] = Study 2, combination with ACCi 30 mg/kg, 15 mg/kg Feno, 30 mg/kg Ela

SMILES: CCc1ccc(CCOc2ccc(CC3SC(=O)NC3=O)cc2)nc1 (centres unmarked) [pioglitazone]
- NASH resolution (share of subjects) (subjects with NASH; vs. 21% placebo): 47%

SMILES: CC(C)c1cc(Oc2c(Cl)cc(-n3nc(C#N)c(=O)[nH]c3=O)cc2Cl)n[nH]c1=O [Res, Resmetirom]
- EC50 (Huh7 cells; [3]): 46000 nM
- FAO induction (times) (Huh7 cells; Huh7 cells): 1.6 times
- Liver TG reduction compared with vehicle ([1]; Study 4, 1 mg/kg Res in combination with ACCi 30 mg/kg): 83%
- Liver TG reduction compared with vehicle ([1]; Study 4, 3 mg/kg Res in combination with ACCi 30 mg/kg): 88%
- Liver TG in combination with ACCi relative to ACCi alone ([1]; dyslipidemic rats, combined with ACCi 30 mg/kg): lowered liver TG relative to ACCi alone
- Circulating TG reduction vs. vehicle ([1]; dyslipidemic rats, monotherapy, 3 mg/kg, after 1 week): 50%
- Dose in ACCi combination with significantly reduced hepatic Apoc3 expression [1]: 3 mg/kg
- NASH resolution (share of subjects) (subjects with NASH; vs. 6.5% placebo): 27.4%

SMILES: CC(C)OC(=O)C(C)(C)Oc1ccc(C(=O)c2ccc(Cl)cc2)cc1 [Feno, fenofibrate]
- Liver total cholesterol content reduction (FFD-fed C57BL/6 mice; Feno^high (150 mg/kg) monotherapy): 57%
- Liver total cholesterol content reduction (FFD-fed C57BL/6 mice; Feno^low (50 mg/kg) monotherapy): 49%
- Liver TG reduction compared with vehicle [1, 4]: 58%
- Dose in ACCi combination with significantly reduced hepatic Apoc3 expression [1]: ≥ 5 mg/kg

SMILES: CCO[C@@H](Cc1ccc(OCCn2c(C)ccc2-c2ccc(SC)cc2)cc1)C(=O)O [Saro, saroglitazar]
- EC50 (Huh7 cells; [3]): 51500 nM
- FAO induction (times) (Huh7 cells; Huh7 cells): 3.6 times
- Dose inducing PPAR target genes in eWAT ([1]; dyslipidemic rats): 3 mg/kg
- Dose in ACCi combination with significantly reduced hepatic Apoc3 expression [1]: ≥ 0.3 mg/kg

SMILES: CC(C)(Oc1ccc(C(=O)c2ccc(Cl)cc2)cc1)C(=O)O [Fenofibric acid]
- Activity in the FAO assay (Huh7 cells; Huh7 cells, up to a concentration of 100 μM): not active

SMILES: COc1ccccc1[C@H](Cn1c(=O)n(C(C)(C)C(=O)O)c(=O)c2c(C)c(-c3ncco3)sc21)OC1CCOCC1 [FIR, Firsocostat]
- EC50 (Huh7 cells; Huh-7, read-out: FAO EC50, Huh7 cells, 14C-OA tracer): 32.7 nM
- EC50 (Huh7 cells; Huh-7, read-out: FAO EC50, Huh7 cells, 14C-PA tracer): 16.6 nM
- Reduction in relative liver TG (subjects with NASH; subjects with NASH): 30%

SMILES: CCO[C@H](COc1ccc(C(F)(F)F)cc1)CSc1ccc(OCC(=O)O)c(C)c1 [Sela, seladelpar]
- Stimulation of FAO (Huh7 cells; Huh7 cells): did not stimulate FAO
- Dose inducing PPAR target genes in eWAT ([1]; dyslipidemic rats): 15 mg/kg
- Dose in ACCi combination with significantly reduced hepatic Apoc3 expression [1]: 15 mg/kg
- NASH resolution (share of subjects) (subjects with NASH; over 52 weeks, vs. 8% placebo): 26%

SMILES: O=C(O)CCCc1cc2cc(Cl)ccc2n1S(=O)(=O)c1ccc2ncsc2c1 [Lani, lanifibranor]
- Stimulation of FAO (Huh7 cells; Huh7 cells): did not stimulate FAO
- NASH resolution (share of subjects) (subjects with NASH; over 24 weeks, vs. 19% placebo): 45%
- Fibrosis regression (share of subjects) (subjects with NASH; over 24 weeks, vs. 24% placebo): 42%
- Activation of rat PPARδ (rat PPARδ): did not activate rat PPARδ

SMILES: CCOC(=O)[C@@]1(CCCCCCOc2ccc(Cl)cc2)CO1 [etomoxir]
- EC50 (FAO): 136 nM

SMILES: CSc1ccc(C(=O)/C=C/c2cc(C)c(OC(C)(C)C(=O)O)c(C)c2)cc1 [Ela, elafibranor]
- EC50 (Huh7 cells; [3]): 10300 nM
- FAO induction (times) (Huh7 cells; Huh7 cells): 1.4 times
- EC50 [2]: ~2000 nM
- Liver TG reduction compared with vehicle [1, 4]: 76%
- Dose in ACCi combination with significantly reduced hepatic Apoc3 expression [1]: ≥ 3 mg/kg
